Converted amounts (≈) assume the structure as drawn. The source made the active and inactive calls. The calls are words filed in the database; no cut-off is given here.

Data set [1] is filed under the species Homo sapiens. Briefly: Metabolic stability in 80% human plasma assessed as half life at pH 7.4.
A short description of data set [2]: Chemical stability assessed as half life in hydrochloric acid buffer at pH 1.3. Type of data set: physicochemical. An outline of the steps: (§1)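 Prodrug hydrolysis was followed at 37 ± 0.5 °C. Line 3 used 0.02 M HCl buffer pH 1.3 (nonenzymatic simulated gastric fluid); line 4 used 0.02 M phosphate buffer pH 7.4. Each buffer contained 20% acetonitrile, and the reaction was started with 10^-4 M acetonitrile stock. Aliquots were analysed by HPLC. Kobs came from the slope of log(% residual prodrug) versus time; triplicate runs, mean ± SEM.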

Data set [3] in a line: Chemical stability assessed as half life in phosphate buffer at pH 7.4. It is filed as physicochemical. Put shortly: as §1
Data set [4] relates to Radical scavenging activity. Briefly: Antioxidant activity assessed as DPPH radical scavenging activity. Type of data set: functional. An outline of the steps: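 DPPH-HPLC method. Fresh 500 μM DPPH in methanol was mixed 1:1 by volume with antioxidant solutions made at 600, 300, 100 and 50 μM in methanol (DPPH final 250 μM). Residual DPPH was separated by reversed-phase C18 HPLC using a pH 3.0 phosphate/octanesulfonate/EDTA mobile phase with 6% acetonitrile. Vitamin E, caffeic acid and L-DOPA were run as references.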
For orientation: DPPH is a stable violet radical that fades when it is reduced.

Data set [5] is described as follows: Aqueous solubility after 15 mins by shake flask method. It is filed as physicochemical. Conditions: water.
Data set [6] is described as follows: Octanol-water partition coefficient, log P at pH 7.4 by HPLC. Type of data set: physicochemical. Put shortly:
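Shake-flask method. About 5 mg of compound was shaken in 1 mL n-octanol and filtered, then an equal volume of phosphate buffer pH 7.4 was added. The mixture was inverted up to 200 times over 5 min and left 30 min for the phases to separate. Both phases were analysed by HPLC. Mean of three experiments, SEM reported.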

Data set [7] is described as follows: Metabolic stability in 80% rat plasma assessed as half life at pH 7.4. It is filed as ADME, cell-free. Put shortly:
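Plasma was prepared from citrated blood (0.3% citric acid) of rats or humans by centrifugation at 3000 g and diluted to 80% with 0.02 M phosphate buffer pH 7.4. Drug from a 1 mg/mL acetonitrile stock was incubated at 37 °C with shaking. Timed aliquots were deproteinized with 0.01 M HCl in methanol, centrifuged and analysed by HPLC. First-order plots gave t1/2; triplicate, mean ± SEM.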

`COC(=O)CN1C(=O)[C@H](Cc2ccc(O)c(O)c2)NC1(C)C`: the half-life in data set [1] was 0.714 h; in data set [2], 189 h; in data set [3], 4.2 h; in data set [7] it was 1.17 h. The result in data set [4] was Active. The compound also gave a thermodynamic solubility at 0.25 h in data set [5] of 3990 µg/mL (≈ 12.9 mM). The same compound had a pH-dependent lipophilicity (logD) in data set [6] of 0.101.
As to `CCC1(CC)N[C@@H](Cc2ccc(O)c(O)c2)C(=O)N1CC(=O)OC`, the half-life in data set [1] came to 0.793 h; in data set [2] it was 64.3 h; in data set [3], 4.75 h; in data set [7], 1.89 h. In data set [4], the result was Active. Besides, the thermodynamic solubility at 0.25 h in data set [5] is 260 µg/mL (≈ 0.773 mM). The same compound had a pH-dependent lipophilicity (logD) in data set [6] of 0.94.
In data set [5], `N[C@@H](Cc1ccc(O)c(O)c1)C(=O)O` [LEVODOPA] registered a solubility (thermodynamic) at 0.25 h of 3600 µg/mL (≈ 18.3 mM). In data set [6], this compound had a lipophilicity (logP) of -2.38.
`COC(=O)CN1C(=O)[C@H](Cc2ccc(OC(C)=O)c(OC(C)=O)c2)NC1(C)C`: the half-life in data set [1] is 0.392 h; in data set [2] it was 71.2 h; in data set [3] it was 11.6 h; in data set [7], 0.065 h. Further, the outcome in data set [4] was inactive. In addition, the solubility (thermodynamic) at 0.25 h in data set [5] stood at 26000 µg/mL (≈ 66.4 mM). Moreover, the logD in data set [6] was 0.042.

As usually defined, the half-life is the time in which the quantity being followed falls by half. The solubility (thermodynamic) is solubility found after equilibrating the solid with the medium. As a reminder, the logD is the decadic logarithm of the distribution of all forms, ionised or not, between an organic phase and buffer at a given pH. Low readings indicate a more hydrophilic compound, high ones a more lipophilic compound. As usually defined, the logP is the decadic logarithm of the partition coefficient of the neutral form, usually between octanol and water. Read a low logP as a more hydrophilic compound.

For the origin of these results see ChEMBL document CHEMBL1157590, “Design, synthesis, and preliminary pharmacological evaluation of new imidazolinones as L-DOPA prodrugs” (Bioorg Med Chem, 2010).
